Source: PMC8178204 (Cancer research, 2021)
pIC50: −log10 of the molar value.

Legend:
LC3, p62, LAMP2 = test: Immunoblot time course of autophagy-degraded proteins in SW480 cells; type: cell-based, human; settings: for p62 accumulation, p38MAPK inhibitor alone: SW480, 1 or 3 days
SW480 cells = test: Cell survival, dead cells and proliferation of SW480 cells; type: cell-based, human; settings: SW480, 0.125 μM WX8 and/or 5 μM SB202190
[1] = system: SW480 colon adenocarcinoma xenografts; test: SW480 xenograft in nude mice; settings: for reduction of tumor growth: 20 mg/kg WX8 and/or 12.5 mg/kg SB202190, day 22; for Ki-67 positive tumor cells: tumor sections
12 cancer lines = test: Cell survival after 3 days, viable cell count with FACS; type: cell-based, human; settings: read-out: median IC50 (concentration that cause 50% reduction in cell survival), 3 days of treatment
[2] = system: 8 normal fibroblast cell lines; test: as above; type: cell-based, human; settings: read-out: median IC50 (concentration that cause 50% reduction in cell survival), 3 days of treatment
[3] = system: HCT116 and A375 (sensitive), WI38 and Hs27 (resistant) cell lines; test: Cell survival, sensitive versus resistant cell lines; type: cell-based, human
LC3, p62 = type: cell-based, human; settings: 0.5 μM WX8, all four cell lines
MCF10A cells = test: Cell survival of MCF10A cells after p38MAPK siRNA depletion; type: cell-based, human; settings: 0.5 μM WX8, 3 days
Cathepsin D = Cathepsin D maturation in SW480 cells; type: cell-based, human; settings: SW480, 0.125 μM WX8 with or without 5 μM SB202190
How it was run: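 SW480 cells were cultured for the indicated times with 0.125 μM WX8, 5 μM SB202190, or both, each diluted 1:1,000 from DMSO stocks, with DMSO as vehicle. Cells were trypsinized and pooled with unattached cells, then lysed in SDS sample buffer. Precursor and mature Cathepsin D were immunoblotted (nitrocellulose, peroxidase secondary, chemiluminescence) and quantified by densitometry of low-exposure images.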

[4] = SW480, 0.125 μM WX8 and/or 5 μM SB202190
[5] = 20 mg/kg WX8 and/or 12.5 mg/kg SB202190

## CC(C)(C)Cn1c(N)nc2ccc(-c3[nH]c(C(C)(C)C)nc3-c3ccc(F)cc3)nc21 [LY2228820]
LC3, p62, LAMP2
  p62 accumulation, p38MAPK inhibitor alone: caused accumulation of p62

## Oc1ccc(-c2nc(-c3ccncc3)c(-c3ccc(F)cc3)[nH]2)cc1 [SB202190]
SW480 cells
  effect on proliferation (cell divisions per day) over time: reduced proliferation for up to two days
LC3, p62, LAMP2; [4]
  LAMP2 level increase: about 3 fold
  p62 level increase: about 3 fold
  total LC3 protein accumulation above initial levels: 2 fold
LC3, p62, LAMP2
  p62 accumulation, p38MAPK inhibitor alone: caused accumulation of p62
[1]; daily intraperitoneal, 20 mg/kg WX8 and/or 12.5 mg/kg SB202190
  adverse effects (mouse behavior, body weight): No adverse effects were apparent
[1]; daily intraperitoneal
  reduction of tumor growth: 28%
[1]; [5]
  Ki-67 positive tumor cells: about 75%

## C(=N\Nc1nc(Nc2ccccc2)nc(N2CCOCC2)n1)/c1c[nH]c2ccccc12 [WX8]
12 cancer lines
  pIC50: 6.70
[2]
  pIC50: 5.57
[3]
  difference in sensitivity to WX8 between sensitive and resistant cell lines: approximately 16 fold
LC3, p62
  Total LC3 and the LC3-II/I ratio: increased
  p62 level: p62 accumulation
MCF10A cells; control siRNA-transfected cells
  reduction of cell survival: 20%
MCF10A cells; highest levels of p38MAPK depletion
  reduction of cell survival: 65%
SW480 cells
  effect on proliferation (cell divisions per day) over time: reduced proliferation for up to two days
LC3, p62, LAMP2; [4]
  LAMP2 level increase: about 3 fold
  p62 level increase: about 3 fold
  time course of LC3 and p62 protein levels: peaked on day 2
  total LC3 protein accumulation above initial levels: 5 fold
Cathepsin D
  day at which active Cathepsin D reappeared: 3 days
[1]; daily intraperitoneal
  reduction of tumor growth: 22%
[1]; [5]
  Ki-67 positive tumor cells: about 75%
